ChEMBL document CHEMBL2424621, “Discovery, synthesis and biological evaluation of cycloprotoberberine derivatives as potential antitumor agents” (Eur J Med Chem, 2013)
≈ marks a conversion by molar mass, not a printed value. Calls of active or inactive are those of the source. The calls are words filed in the database; no cut-off is given here.

How the values were obtained:
HepG2 [1] = assay: Antiproliferative activity against human HepG2 cells assessed as growth inhibition at 0.6 ug/ml after 48 hrs by SRB assay; type: functional; conditions: HepG2, 48 h, read-out: GI
Summary of the method: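 Single-concentration SRB screen. HepG2 cells were grown in MEM-EBSS with 10% FBS and exposed to 0.6 µg/mL compound for 48 h alongside untreated controls. Cells were fixed with TCA and stained with SRB, then read at 492 nm. Results are given as % inhibition versus control, from triplicates reported as mean and SD.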

HepG2 [2] = assay: Antiproliferative activity against human HepG2 cells assessed as growth inhibition after 24 hrs by SRB assay; type: functional, cell-based; conditions: HepG2, 24 h
Summary of the method: (§1)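 SRB assay. Cells were seeded at 4×10^3–8×10^3/mL in MEM-EBSS with 10% heat-inactivated FBS at 37 °C and 5% CO2, then treated at 0.039, 0.15, 0.63 and 2.5 µg/mL for 24 or 48 h. Cells were fixed with 50% TCA, stained with 0.4% SRB in 1% acetic acid and solubilized in 10 mM Trizma base, with absorbance read at 492 nm. IC50 is the concentration giving 50% of control cell number, from triplicates reported as mean and SD.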

HCT-116 [3] = assay: Antiproliferative activity against human HCT116 cells assessed as growth inhibition after 24 hrs by SRB assay; type: functional, cell-based; conditions: HCT-116, 24 h; summary of the method: as §1
HCT-116 [4] = assay: Antiproliferative activity against human HCT116 cells assessed as growth inhibition after 48 hrs by SRB assay; type: functional, cell-based; conditions: HCT-116, 48 h; summary of the method: as §1
HepG2 [5] = assay: Antiproliferative activity against human HepG2 cells assessed as growth inhibition after 48 hrs by SRB assay; type: functional, cell-based; conditions: HepG2, 48 h; summary of the method: as §1
[6] = molecular target: T1, DNA topoisomerase 1 (Homo sapiens) (UniProt P11387); conditions: 18 to 36 uM
T1 sequence (whole entry): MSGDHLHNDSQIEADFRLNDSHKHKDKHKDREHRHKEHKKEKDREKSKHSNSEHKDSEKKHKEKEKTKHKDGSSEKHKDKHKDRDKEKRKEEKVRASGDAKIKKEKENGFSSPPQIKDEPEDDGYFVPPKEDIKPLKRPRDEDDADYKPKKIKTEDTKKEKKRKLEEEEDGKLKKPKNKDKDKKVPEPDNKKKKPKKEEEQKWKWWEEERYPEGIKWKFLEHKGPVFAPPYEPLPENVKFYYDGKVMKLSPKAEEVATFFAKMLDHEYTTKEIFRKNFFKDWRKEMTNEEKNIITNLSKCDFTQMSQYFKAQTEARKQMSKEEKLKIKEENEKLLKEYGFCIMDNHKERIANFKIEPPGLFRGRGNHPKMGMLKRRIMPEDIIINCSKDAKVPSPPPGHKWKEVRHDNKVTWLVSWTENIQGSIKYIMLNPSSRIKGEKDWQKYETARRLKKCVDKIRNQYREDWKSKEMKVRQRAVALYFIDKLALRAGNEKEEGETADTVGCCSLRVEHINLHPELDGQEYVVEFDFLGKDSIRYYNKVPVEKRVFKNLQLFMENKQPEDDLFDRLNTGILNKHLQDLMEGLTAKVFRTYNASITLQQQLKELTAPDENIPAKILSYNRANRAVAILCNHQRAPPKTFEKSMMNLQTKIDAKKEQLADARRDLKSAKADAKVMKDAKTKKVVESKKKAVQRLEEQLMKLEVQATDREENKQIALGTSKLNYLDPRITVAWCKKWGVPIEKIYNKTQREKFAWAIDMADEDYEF

[7] = molecular target: DNA topoisomerase 2-alpha (Homo sapiens) (UniProt P11388); conditions: 100 ug/ml
[8] = Antiproliferative activity against human MCF7/ADR cells assessed as growth inhibition after 24 to 48 hrs by SRB assay; type: functional, cell-based; conditions: NCI/ADR-RES
Summary of the method: (§2)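 Parental MCF-7 cells and doxorubicin-resistant MCF-7/ADrR cells were tested; the resistant line was maintained in medium containing DOX. Each line was treated at 0.039–2.5 µg/mL for 24 and 48 h. Growth was read by SRB staining after TCA fixation, with absorbance at 492 nm. IC50 is the concentration reducing cell number to 50% of control, from triplicates.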

HCT-116 [9] = assay: Cell cycle arrest in human HCT116 cells assessed as accumulation at S phase at 0.5 ug/ml after 4 hrs using propidium iodide staining by flow cytometric analysis (reference value: 29.1%); type: functional
HCT-116 [10] = assay: Cell cycle arrest in human HCT116 cells assessed as accumulation at G0/G1 phase at 0.5 ug/ml after 24 hrs using propidium iodide staining by flow cytometric analysis (reference value: 48.7%); type: functional
HCT-116 [11] = assay: Cell cycle arrest in human HCT116 cells assessed as accumulation at G2/M phase at 0.5 ug/ml after 24 hrs using propidium iodide staining by flow cytometric analysis (reference value: 22.2%); type: functional
HCT-116 [12] = assay: Cell cycle arrest in human HCT116 cells assessed as accumulation at G0/G1 phase at 0.5 ug/ml after 4 hrs using propidium iodide staining by flow cytometric analysis (reference value: 48.7%); type: functional
HCT-116 [13] = assay: Cell cycle arrest in human HCT116 cells assessed as accumulation at G0/G1 phase at 0.5 ug/ml after 12 hrs using propidium iodide staining by flow cytometric analysis (reference value: 48.7%); type: functional
HCT-116 [14] = assay: Cell cycle arrest in human HCT116 cells assessed as accumulation at G2/M phase at 0.5 ug/ml after 4 hrs using propidium iodide staining by flow cytometric analysis (reference value: 22.2%); type: functional
MCF7 = assay: Antiproliferative activity against human MCF7 cells assessed as growth inhibition after 24 to 48 hrs by SRB assay; type: functional, cell-based; summary of the method: as §2
[15] = molecular target: DNA topoisomerase 2-alpha (Homo sapiens) (UniProt P11388); assay: Inhibition of human DNA topoisomerase 2 assessed as decatenation of kinetoplast DNA at 15 ug/ml after 30 mins
Summary of the method: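 Decatenation assay with 0.15 µg kinetoplast DNA and 4 U human Top II. Buffer was 50 mM Tris-HCl pH 8, 120 mM KCl, 10 mM MgCl2, 0.5 mM ATP, 0.5 mM DTT and 30 µg/mL BSA, incubated at 37 °C for 30 min with or without compound. Reactions were stopped with Sarkosyl loading dye and run on 1% agarose in TAE at 4 V/cm for 40 min. Gels were stained with ethidium bromide and imaged under UV.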

HCT-116 [16] = assay: Cell cycle arrest in human HCT116 cells assessed as accumulation at S phase at 0.5 ug/ml after 24 hrs using propidium iodide staining by flow cytometric analysis (reference value: 29.1%); type: functional
[17] = molecular target: T1, DNA topoisomerase 1 (Homo sapiens); assay: Inhibition of human DNA topoisomerase 1 assessed as decrease in mobility of relaxed isomers of supercoiled pBR322 DNA at 15 uM after 30 mins
Summary of the method: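 Gel-based relaxation assay with 1 unit human Top I. Enzyme was preincubated with compound at 37 °C for 20 min, then 0.5 µg supercoiled pBR322 DNA was added and incubated at 37 °C for 30 min. Reactions were stopped with 0.5% SDS, bromophenol blue and 15% glycerol. Relaxed and supercoiled forms were resolved by agarose electrophoresis.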

HCT-116 [18] = assay: Cell cycle arrest in human HCT116 cells assessed as accumulation at S phase at 0.5 ug/ml after 12 hrs using propidium iodide staining by flow cytometric analysis (reference value: 29.1%); type: functional
HCT-116 [19] = assay: Cell cycle arrest in human HCT116 cells assessed as accumulation at G2/M phase at 0.5 ug/ml after 12 hrs using propidium iodide staining by flow cytometric analysis (reference value: 22.2%); type: functional

Sequence of DNA topoisomerase 2-alpha (Homo sapiens) (P11388 whole entry): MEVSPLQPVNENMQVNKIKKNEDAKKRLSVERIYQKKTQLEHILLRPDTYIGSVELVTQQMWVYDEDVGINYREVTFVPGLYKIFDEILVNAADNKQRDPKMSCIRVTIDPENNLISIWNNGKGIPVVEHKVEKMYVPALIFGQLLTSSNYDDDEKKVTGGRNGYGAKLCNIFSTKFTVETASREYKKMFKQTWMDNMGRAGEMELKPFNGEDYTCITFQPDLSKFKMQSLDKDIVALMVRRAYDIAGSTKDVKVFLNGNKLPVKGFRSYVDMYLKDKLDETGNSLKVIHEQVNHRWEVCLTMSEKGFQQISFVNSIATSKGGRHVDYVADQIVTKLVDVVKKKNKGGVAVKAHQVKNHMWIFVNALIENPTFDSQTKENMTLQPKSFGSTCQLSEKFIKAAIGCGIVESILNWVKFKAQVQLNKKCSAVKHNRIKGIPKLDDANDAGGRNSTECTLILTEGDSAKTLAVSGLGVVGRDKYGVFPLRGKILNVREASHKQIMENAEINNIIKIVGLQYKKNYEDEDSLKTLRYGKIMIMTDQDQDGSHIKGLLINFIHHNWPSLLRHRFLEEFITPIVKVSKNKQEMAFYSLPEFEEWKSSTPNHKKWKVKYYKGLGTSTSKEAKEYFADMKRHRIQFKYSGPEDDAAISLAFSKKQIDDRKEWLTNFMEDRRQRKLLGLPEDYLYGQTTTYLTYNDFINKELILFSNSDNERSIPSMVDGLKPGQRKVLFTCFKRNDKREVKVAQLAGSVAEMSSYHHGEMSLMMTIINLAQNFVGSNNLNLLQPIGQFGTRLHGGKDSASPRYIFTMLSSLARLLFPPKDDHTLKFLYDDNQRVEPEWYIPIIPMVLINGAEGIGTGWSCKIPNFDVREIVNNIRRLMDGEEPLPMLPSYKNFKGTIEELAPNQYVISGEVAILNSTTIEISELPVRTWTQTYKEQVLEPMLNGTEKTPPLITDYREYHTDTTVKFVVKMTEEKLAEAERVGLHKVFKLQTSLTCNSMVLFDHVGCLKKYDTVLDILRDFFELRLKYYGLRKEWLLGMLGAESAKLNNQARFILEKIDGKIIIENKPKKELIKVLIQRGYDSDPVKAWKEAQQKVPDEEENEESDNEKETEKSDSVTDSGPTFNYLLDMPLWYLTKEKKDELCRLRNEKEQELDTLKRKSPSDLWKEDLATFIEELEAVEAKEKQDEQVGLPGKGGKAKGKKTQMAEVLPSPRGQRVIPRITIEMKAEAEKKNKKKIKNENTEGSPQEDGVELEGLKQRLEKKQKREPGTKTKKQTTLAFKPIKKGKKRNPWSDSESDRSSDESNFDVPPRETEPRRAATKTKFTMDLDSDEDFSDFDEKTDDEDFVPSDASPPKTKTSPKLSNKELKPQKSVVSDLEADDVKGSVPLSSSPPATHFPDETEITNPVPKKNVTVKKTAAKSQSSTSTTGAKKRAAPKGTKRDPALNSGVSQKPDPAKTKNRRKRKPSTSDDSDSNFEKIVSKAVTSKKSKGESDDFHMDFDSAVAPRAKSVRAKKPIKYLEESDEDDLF

SMILES	inhibition of growth at 0.6 µg/mL (HepG2 [1]) [%]	IC50 (HepG2 [2]) [nM]	IC50 (HCT-116 [3]) [nM]	IC50 (HCT-116 [4]) [nM]	IC50 (HepG2 [5]) [nM]	also measured
COc1ccc2c(c[n+]3c4c2ccc2c5c(cc(c24)CC3)OCO5)c1OC(=O)c1ccc(C)cc1	63.7	–	–	–	–	–
CCOc1c(OC)ccc2c1c[n+]1c3c2ccc2c4c(cc(c23)CC1)OCO4	41.9	–	–	–	–	–
COc1ccc2c(c[n+]3c4c2ccc2c5c(cc(c24)CC3)OCO5)c1OS(=O)(=O)c1ccc(NC(C)=O)cc1	8.9	–	–	–	–	–
COc1cc(C(=O)Oc2c(OC)ccc3c2c[n+]2c4c3ccc3c5c(cc(c34)CC2)OCO5)cc(OC)c1OC	86.5	380	920	370	320	–
COc1ccc2c(c[n+]3c4c2ccc2c5c(cc(c24)CC3)OCO5)c1OC	53.4	1200	560	1710	710	–
CC[C@@]1(O)C(=O)OCc2c1cc1n(c2=O)Cc2cc3cc(O)ccc3nc2-1 [HYDROXYCAMPTOTHECIN]	85.4	–	–	–	–	inhibition [6]: Active
COc1ccc2c(c[n+]3c4c2ccc2c5c(cc(c24)CC3)OCO5)c1OC(=O)c1ccc2c(c1)OCO2	88.6	420	3060	450	220	–
COc1ccc2c(c[n+]3c4c2ccc2c5c(cc(c24)CC3)OCO5)c1OC(=O)c1ccc(F)cc1	70.3	–	–	–	–	–
COc1cc([C@@H]2c3cc4c(cc3[C@@H](O[C@@H]3O[C@@H]5CO[C@@H](C)O[C@H]5[C@H](O)[C@H]3O)[C@H]3COC(=O)[C@H]23)OCO4)cc(OC)c1O	–	–	–	–	–	inhibition [7]: Active
CCCCOc1c(OC)ccc2c1c[n+]1c3c2ccc2c4c(cc(c23)CC1)OCO4	62.6	–	–	–	–	–
COc1ccc2c(c[n+]3c4c2ccc2c5c(cc(c24)CC3)OCO5)c1OCc1ccc(F)cc1F	50.7	–	–	–	–	–
COc1ccc2c(c[n+]3c4c2ccc2c5c(cc(c24)CC3)OCO5)c1OC(=O)c1ccccc1F	93.7	930	420	280	150	–
COc1ccc2c(c[n+]3c4c2ccc2c5c(cc(c24)CC3)OCO5)c1OC(=O)c1ccc(C)c([N+](=O)[O-])c1	50.9	–	–	–	–	–
COc1ccc2c(c[n+]3c4c2ccc2c5c(cc(c24)CC3)OCO5)c1OC(=O)c1ccc(F)c([N+](=O)[O-])c1	69.6	–	–	–	–	–
COc1ccc(C(=O)Oc2c(OC)ccc3c2c[n+]2c4c3ccc3c5c(cc(c34)CC2)OCO5)cc1	84.5	440	390	430	410	–
COc1ccc2c(c[n+]3c4c2ccc2c5c(cc(c24)CC3)OCO5)c1O	50	–	–	–	–	–
COc1ccc2c(c[n+]3c4c2ccc2c5c(cc(c24)CC3)OCO5)c1OS(=O)(=O)c1ccccc1	56.2	–	–	–	–	–
COc1ccc2c(c[n+]3c4c2ccc2c5c(cc(c24)CC3)OCO5)c1OC(=O)c1ccc(F)cc1F	92.5	620	3110	390	130	–
COc1cccc2c1C(=O)c1c(O)c3c(c(O)c1C2=O)C[C@@](O)(C(=O)CO)C[C@@H]3O[C@H]1C[C@H](N)[C@H](O)[C@H](C)O1 [DOXORUBICIN]	–	–	–	–	–	IC50 [8]: 24.4 µg/mL (≈ 44.9 µM)
COc1ccc2c(c[n+]3c4c2ccc2c5c(cc(c24)CC3)OCO5)c1OC(=O)c1ccccc1.[Cl-]	86.6	470	5610	410	140	Activity (HCT-116 [9]): 57.5%; Activity (HCT-116 [10]): 2.18%; Activity (HCT-116 [11]): 73.3%; Activity (HCT-116 [12]): 13.2%; Activity (HCT-116 [13]): 2.29%; Activity (HCT-116 [14]): 29.3%; IC50 (MCF7): 2.5 µg/mL; inhibition [15]: Active; Activity (HCT-116 [16]): 24.6%; inhibition [17]: Active; Activity (HCT-116 [18]): 45.9%; Activity (HCT-116 [19]): 51.8%; IC50 [8]: 3.66 µg/mL
COc1ccc2c(c[n+]3c4c2ccc2c5c(cc(c24)CC3)OCO5)c1OC(=O)c1ccccc1Cl	62.3	–	–	–	–	–
COc1ccc(C(=O)Oc2c(OC)ccc3c2c[n+]2c4c3ccc3c5c(cc(c34)CC2)OCO5)cc1[N+](=O)[O-]	53.6	–	–	–	–	–
COc1ccc2c(c[n+]3c4c2ccc2c5c(cc(c24)CC3)OCO5)c1OCc1ccccc1	53.3	–	–	–	–	–
COc1ccc2c(c[n+]3c4c2ccc2c5c(cc(c24)CC3)OCO5)c1OC(C)=O	88.7	1010	90	840	190	–
